According to ChEMBL document CHEMBL1131624, “Inhibitors of acyl-CoA:cholesterol O-acyltransferase. 2. Identification and structure-activity relationships of a novel series of N-alkyl-N-(heteroaryl-substituted benzyl)-N'-arylureas” (J Med Chem, 1998):
Calls of active or inactive are those of the source. The calls are words filed in the database; no cut-off is given here.

How the values were obtained:
[1] = test system: Rattus norvegicus; assay: Compound was evaluated for percent reduction in total cholesterol level at >0.32 mg/kg; format: functional
Procedure, shortened: (§1)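 Cholesterol-fed rats given compound orally as a dietary admixture in a cholesterol-enriched diet. Plasma total cholesterol compared with control and reported as percent reduction at the dose, or as ED50, the dose reducing plasma total cholesterol by 50% of the control value.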

[2] = target: O-acyltransferase (Oryctolagus cuniculus, UniProt G1SFD9); assay: In vitro inhibitory activity against Acyl coenzyme A:cholesterol acyltransferase (ACAT) in rabbit intestinal microsomes; set-up: species or system Intestine
Procedure, shortened: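 Enzyme source was mucosal microsomes from small intestine of cholesterol-fed rabbits, incubated with [1-¹⁴C]oleoyl-CoA (Heider method, minor modifications).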

[3] = target: T1, Sterol O-acyltransferase, Soat (Rattus norvegicus) (UniProt Q7TQM4+O70536); assay: Effective dose to reduce plasma total cholesterol level by 50% of the control value in cholesterol fed rats; format: functional; procedure, shortened: as §1
[4] = species: Rattus norvegicus; assay: Effective dose to reduce plasma total cholesterol level by 50% of the control in cholesterol fed rats; format: functional; procedure, shortened: as §1
[5] = target: T1, Sterol O-acyltransferase, Soat (Rattus norvegicus); assay: Percentage reduction in total cholesterol level at <1 mg/kg; format: functional, organism-based; procedure, shortened: as §1
[6] = test system: Rattus norvegicus; assay: Compound was evaluated for percent reduction in total cholesterol level at >0.32 mg/kg; Inactive; format: functional, organism-based; procedure, shortened: as §1
[7] = test system: Rattus norvegicus; assay: Compound was evaluated for percent reduction in total cholesterol level at >0.1 mg/kg; Inactive; format: functional, organism-based; procedure, shortened: as §1
[8] = test system: Rattus norvegicus; assay: Effective dose to reduce plasma total cholesterol level by 50% of the control in cholesterol fed rats when administered by gavage in PEG400 as a vehicle; format: functional; settings: po
Procedure, shortened: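 Rats on a cholesterol diet were dosed orally by gavage with compound in PEG400 vehicle. Plasma total cholesterol measured. ED50 is the dose reducing it by 50% of the control value.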

[9] = species: Mus musculus; assay: Compound tested for inhibitory activity of foam cell formation in mouse peritoneal macrophages; format: functional
Procedure, shortened: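 Mouse peritoneal macrophages from nonstimulated mice, lavaged with PBS, plated 2 × 10⁶ cells/mL, adhered 2 h, then 18 h in 10% FBS-DMEM. Incubated 4 h at 37 °C with 0.2 mmol/L [1-¹⁴C]oleate–BSA, 30 µg/mL acetylated human LDL and compound (0.1% DMSO). Lipids extracted, TLC-separated, and cholesteryl [¹⁴C]oleate counted. Cell protein also measured. IC50 in nM.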

[10] = test system: Rattus norvegicus; assay: Compound was evaluated for percent reduction in total cholesterol level at >1 mg/kg; inactive; format: functional, organism-based; procedure, shortened: as §1

Sequence of O-acyltransferase (G1SFD9 1-524): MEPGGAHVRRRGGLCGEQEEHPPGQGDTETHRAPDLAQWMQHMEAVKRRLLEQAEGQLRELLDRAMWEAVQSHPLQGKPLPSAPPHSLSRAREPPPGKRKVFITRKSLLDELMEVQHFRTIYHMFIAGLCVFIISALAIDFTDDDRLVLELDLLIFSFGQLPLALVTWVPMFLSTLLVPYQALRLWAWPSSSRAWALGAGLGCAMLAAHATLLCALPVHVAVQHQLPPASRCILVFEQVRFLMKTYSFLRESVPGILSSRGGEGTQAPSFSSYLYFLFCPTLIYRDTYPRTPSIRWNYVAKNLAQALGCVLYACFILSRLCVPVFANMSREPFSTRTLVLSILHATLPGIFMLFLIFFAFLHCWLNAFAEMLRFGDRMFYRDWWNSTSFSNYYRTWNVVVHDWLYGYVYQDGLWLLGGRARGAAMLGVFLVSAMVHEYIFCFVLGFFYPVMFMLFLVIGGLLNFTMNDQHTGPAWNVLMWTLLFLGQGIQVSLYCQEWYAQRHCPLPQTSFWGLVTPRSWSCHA

| SMILES | IC50 [2] | ED50 [3] | other results |
| --- | --- | --- | --- |
| CSc1cc(C)nc(SC)c1NC(=O)N(Cc1cccc(-c2cc[nH]n2)c1)C1CCCCCC1 | 260 nM | > 0.32 mg/kg | Reduction [1]: 24% |
| Cc1cc(C)c(NC(=O)N(Cc2ccc(-c3ccn(C)n3)cc2)C2CCCCCC2)c(C)c1 | 44 nM | < 1 mg/kg | ED50 [4]: > 0.32 mg/kg; Reduction [5]: 88%; Reduction [6]: inactive |
| Cc1cc(C)c(NC(=O)N(Cc2ccc(-c3ccccc3)cc2)C2CCCCCC2)c(C)c1 | 24 nM |  | ED50 [4]: 0.29 mg/kg |
| Cc1cc(C)c(NC(=O)N(Cc2ccc(-c3nnc(C)o3)cc2)C2CCCCCC2)c(C)c1 | 27 nM | > 0.32 mg/kg | Reduction [1]: 37% |
| CSc1cc(C)nc(SC)c1NC(=O)N(Cc1ccccc1)Cc1ccc(-c2ccn(C)n2)cc1 | 29 nM | > 0.32 mg/kg | Reduction [7]: inactive |
| O=C(Nc1c(F)cc(F)cc1F)N(Cc1cccc(-c2cc[nH]n2)c1)C1CCCCCC1 | 22 nM | 0.062 mg/kg | ED50 [8]: 0.79 mg/kg; IC50 [9]: 580 nM |
| Cc1cc(C)c(NC(=O)N(Cc2c[nH]c(-c3ccccc3)n2)C2CCCCCC2)c(C)c1 | 750 nM | > 1 mg/kg | Reduction [10]: inactive |
